Laboratory results: PubChem BioAssay
Inconclusive results are not listed.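 How the source made its calls, unless noted: active means RAM network inhibition above 8.4% in each of two replicates, 3 SD over the compound average; inconclusive means above 8.4% inhibition in only one replicate; inactive means 8.4% inhibition or less in each replicate.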

Assays:
[1] = S. cerevisiae growth inhibition in permissive medium (OD615), pilot counter-assay for S. cerevisiae lifespan shortening project, permissive growth control (AID 705;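 active means growth inhibition above 25% in both replicates, a cutoff set 3 SD above the mean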); conditions: OD615, 24 h, at 10 µM, active compounds read high
Method in brief: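 assay system = Saccharomyces cerevisiae strain carrying genetically modified DeaD replicative-lifespan system | technique = absorbance (optical density) at 615 nm | buffer or medium = permissive raffinose/galactose medium | timing = cells pre-grown 4 h, then 24 h compound exposure, 30 °C humidified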

[2] = S. cerevisiae growth inhibition in restrictive medium, OD615, pilot screen, restrictive growth control, yeast lifespan reduction project (AID 706;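 active means growth inhibition above a set limit, 3 SD over mean compound inhibition, in both replicates, cut at about 43% in these data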;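 further: modified DeaD lifespan yeast strain shifted to restrictive glucose medium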); conditions: OD615, 48 h, at 10 µM, active compounds read high
Method in brief: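 System: modified S. cerevisiae. Buffer or medium: CSMM-D glucose medium. Incubation: 4 h pre-growth plus 48 h compound exposure, 30 °C. Detection: absorbance (optical density) measured at 615 nm.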

[3] = doxorubicin toxicity protection in MRP-1 cells – H69AR cells, CellTiter-Glo, duplicate, MRP-1 activator project, pilot screen (AID 807;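 active means viability increase at or above a cutoff of the median across tested compounds plus 3 SD, cut at about 8.5% in these data, passing the limit was not always enough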;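 further: compound pretreatment 18-22 h then 72 h combined with doxorubicin; 0% = doxorubicin alone and 100% = vehicle without doxorubicin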); conditions: H69AR viability with doxorubicin, CellTiter-Glo luminescence; at 10 µM; active compounds read high
[4] = viability of HCT116 without oncogenic beta-catenin – human colon tumor cells, pilot screen (AID 823;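 active means cell viability at or below a set limit in both duplicate runs, the limit being the all-compound median minus 4 SD, cut at about 23% in these data, passing the limit was not always enough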;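 further: 0% = wells killed by 20 µM Hyamine and 100% = untreated DMSO cell wells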); conditions: HCT116 beta-catenin knockout viability, CellTiter-Glo, 60 h; at 10 µM; active compounds read low
[5] = viability of PTEN-null HCT116 cells – cell-based, HCT116 clonal line, CellTiter-Glo, pilot screen (AID 824;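 active means viability at or below 27.92% in each of two runs, the all-compound median minus 4 SD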;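 further: 0% = 20 µM Hyamine control and 100% = vehicle cell control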); conditions: HCT116 PTEN-deleted viability, 60 h, at 10 µM, active compounds read low
[6] = RAM signaling pathway blockade in yeast – S. cerevisiae, Pdr1DBD-CYC8 efflux-inhibited sensitized strain, primary screen (AID 1298);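 further: 0% = DMSO untreated cells without growth and 100% = 10 µM 1-NA-PP1 full growth; higher means more yeast growth rescued from 5-FOA killing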; conditions: S. cerevisiae cbk1-as DSE1-URA3 strain, 5-FOA growth OD615, 2 d; at 50 µM; active compounds read high
[7] = RAM pathway blockade in budding yeast – dse1pr::URA3 reporter, 5-FOA selection, pilot screen (AID 869;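 active means inhibition over a set limit, the all-compound mean plus 3 SD, in both replicate runs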;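 further: 0% = DMSO wells with no growth and 100% = 10 µM 1-NA-PP1 with full growth; RAM network block rescues cells from 5-FOA so hits raise OD615 growth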); conditions: S. cerevisiae dse1pr::URA3 5-FOA growth, OD615, 2 d; at 10 µM; active compounds read high; strain carries analog-sensitive mutant Cbk1 kinase

COc1ccc(C(=O)c2oc3ccc(Br)cc3c2NC(C)=O)cc1
inactive: growth inhibition [1] -2.44% | growth inhibition [2] -3.18% | viability increase [3] -3.96% | viability [4] 97.7% | viability [5] 104% | RAM network inhibition [6] 1.07%

CCCCCCSc1cc(C)nc2ncnn12
inactive: growth inhibition [1] -19% | growth inhibition [2] 2.92% | viability increase [3] -0.06% | viability [4] 93.6% | viability [5] 83.2% | RAM network inhibition [6] 0.21%

COC(=O)c1nnc(-c2ccccc2)c(-c2ccccc2)n1
inactive: growth inhibition [1] -20.7% | growth inhibition [2] -24.7% | viability increase [3] -1.82% | viability [4] 104% | viability [5] 99.5% | RAM network inhibition [6] 9.17%

O=C(Cc1c(C(=O)O)[nH]c2ccccc12)NC1CCN(Cc2ccccc2)CC1
inactive: growth inhibition [1] -9.14% | growth inhibition [2] -14.9% | viability increase [3] 0.24% | viability [4] 102% | viability [5] 99.8% | inhibition [7] 1.6% | RAM network inhibition [6] -1.14%

CCOc1ccc(N(CC(=O)NCCCOC)S(C)(=O)=O)cc1
inactive: growth inhibition [1] 4.66% | growth inhibition [2] 3.23% | viability increase [3] -2.35% | viability [4] 98.9% | viability [5] 101% | inhibition [7] 0.95% | RAM network inhibition [6] 2.73%

CCOC(=O)c1c(NC(=O)c2cccs2)sc2c1CCC2
inactive: growth inhibition [1] -13.6% | growth inhibition [2] -20.4% | viability increase [3] -0.45% | viability [4] 91.7% | viability [5] 90.4% | RAM network inhibition [6] 4.33%

CCc1ccc(C2CC(c3cccc(Cl)c3)n3nc(N)nc3N2)cc1 (stereo not given)
inactive: growth inhibition [1] -3.09% | growth inhibition [2] 10.4% | viability increase [3] -3.92% | viability [4] 71.5% | viability [5] 65.6% | inhibition [7] 2.25% | RAM network inhibition [6] 9.11%

CCCCCOC(=O)NCC(O)c1ccccc1 (stereo not given)
inactive: growth inhibition [1] -12.5% | growth inhibition [2] -8.97% | viability increase [3] -1.52% | viability [4] 101% | viability [5] 95.5% | inhibition [7] 2.22% | RAM network inhibition [6] 5.59%

Cc1ccc(C)c(NC(=O)C2CC=CCC2C(=O)O)c1 (stereo not given)
inactive: growth inhibition [1] 3.24% | growth inhibition [2] 5.03% | viability increase [3] -0.5% | viability [4] 101% | viability [5] 104% | inhibition [7] 1.96% | RAM network inhibition [6] 4.68%

COc1ccc(-n2c(SCC(=O)Nc3nccs3)nc3c(c2=O)SCC3)cc1
inactive: growth inhibition [1] -1.01% | growth inhibition [2] -11.5% | viability increase [3] -3.87% | viability [4] 93.2% | viability [5] 84.6% | RAM network inhibition [6] 5.95%

O=C(CCc1nc2ccccc2[nH]1)Nc1ccc2c(c1)OCCO2
inactive: growth inhibition [1] -17.1% | growth inhibition [2] -18.4% | viability increase [3] -2.36% | viability [4] 94.2% | viability [5] 94.8% | RAM network inhibition [6] 0.89%

Cn1c(=O)c2cc(NCc3ccccc3)nnc2n(C)c1=O
inactive: growth inhibition [1] -12.8% | growth inhibition [2] -9.73% | viability increase [3] -2.1% | viability [4] 67.5% | viability [5] 58.8% | inhibition [7] 0.38% | RAM network inhibition [6] -0.94%

O=C(Cn1cnc2c(nnn2Cc2ccc(Cl)cc2)c1=O)N1CCN(c2ccccc2)CC1
inactive: growth inhibition [1] -7.16% | growth inhibition [2] -12.6% | viability increase [3] 3.63% | viability [4] 82.3% | viability [5] 80.5% | inhibition [7] 1.98% | RAM network inhibition [6] 6.43%

O=C(Cn1cc2c(n1)CCCC2)NC1CCN(Cc2ccccc2)CC1
inactive: growth inhibition [1] 2.67% | growth inhibition [2] 5.09% | viability increase [3] -1.67% | viability [4] 87% | viability [5] 87% | inhibition [7] 0.965% | RAM network inhibition [6] -0.16%

COc1cccc(CNC(=O)c2cc3ccccn3n2)c1
inactive: growth inhibition [1] -1.27% | growth inhibition [2] -6.35% | viability increase [3] -2.27% | viability [4] 106% | viability [5] 96.8% | inhibition [7] 1.33% | RAM network inhibition [6] -0.11%

Clc1ccc(-c2nnc(SCc3nc(-c4ccccc4)no3)o2)cc1
inactive: growth inhibition [1] -10.1% | growth inhibition [2] -9.97% | viability increase [3] -3.34% | viability [4] 99.2% | viability [5] 91.7% | RAM network inhibition [6] 4.9%

O=C(c1cnn2c(C(F)(F)F)cc(-c3ccccc3)nc12)N1CCOCC1
inactive: growth inhibition [1] -14.6% | growth inhibition [2] -10% | viability increase [3] -2.81% | viability [4] 103% | viability [5] 99.8% | inhibition [7] 0.505% | RAM network inhibition [6] -1.1%

O=C(NCCc1csc(-c2ccccc2)n1)c1cccs1
inactive: growth inhibition [1] -8.41% | growth inhibition [2] 2.89% | viability increase [3] 2.21% | viability [4] 93.7% | viability [5] 94.5% | inhibition [7] 0.41% | RAM network inhibition [6] 3.89%

Cc1cc(NC(=O)CSc2cn(CCNC(=O)c3ccc(Cl)cc3)c3ccccc23)no1
inactive: growth inhibition [1] -4.83% | growth inhibition [2] -1.28% | viability increase [3] -0.7% | viability [4] 61.5% | viability [5] 57.3% | RAM network inhibition [6] 3.24%
